Drawing on ChEMBL document CHEMBL3745614, “Potent and selective N-(4-sulfamoylphenyl)thiourea-based GPR55 agonists” (Eur J Med Chem, 2016), this text covers EC50 and Activity for nine compounds.

Test [1] deals with T1, G-protein coupled receptor 55 (Homo sapiens, UniProt Q9Y2T6). Briefly: Agonist activity at human GPR55 expressed in HEK293 cells assessed as calcium signalling by fura 2-based digital epifluorescence microscopy. Type of test: functional, cell-based. In outline:
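HEK293 cells stably expressing GPR55, grown on poly-L-lysine coated glass coverslips and serum-starved overnight. Compounds applied by bath perfusion in HEPES-buffered saline at 30-32 °C. Single-cell fura 2 ratiometric imaging (350/380 nm) every 5 s. Peak responses pooled from 24 cells (12 random cells from each of two experiments) per concentration; EC50 with 95% CI from concentration-response curves. ARA-LPI used as reference agonist.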

Test [2] addresses T2, Monoglyceride lipase (Homo sapiens) (UniProt Q99685).
T2 sequence (whole entry): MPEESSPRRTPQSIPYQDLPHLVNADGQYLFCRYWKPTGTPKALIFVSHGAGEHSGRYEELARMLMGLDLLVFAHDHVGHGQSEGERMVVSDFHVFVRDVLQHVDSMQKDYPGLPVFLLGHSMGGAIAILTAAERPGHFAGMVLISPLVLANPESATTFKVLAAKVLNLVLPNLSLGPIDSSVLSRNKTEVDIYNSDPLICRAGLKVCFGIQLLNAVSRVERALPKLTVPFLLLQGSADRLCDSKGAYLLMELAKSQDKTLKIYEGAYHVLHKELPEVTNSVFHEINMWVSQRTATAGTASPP
Briefly: Inhibition of human MGL expressed in […] cells using 2AG as substrate assessed as residual activity at 10 uM preincubated for 10 mins followed by substrate addition measured after 10 mins by HPLC analysis. Type of test: cell-based. In outline: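 Lysates of HEK cells overexpressing hMGL, 2.5 μg protein per incubation, substrate at 50 μM. Compounds tested at 10 μM.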

In test [3] the target is T1, G-protein coupled receptor 55. The test can be described thus: Agonist activity at human GPR55 expressed in CHOK1 cells at 10 uM by pathHunter beta-arrestin assay relative to control. Type of test: cell-based. The following applies: CHO-K1. The procedure, abridged:
(§1)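 PathHunter eXpress GPR55 CHO-K1 β-arrestin kit run per the kit protocol, compounds screened at 10 μM. Luminescence read and expressed as percentage of the signal from bovine liver LPI at 1 μM. Mean with range of two experiments, each done in duplicate.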

The target in test [4] is Cannabinoid receptor 1 (Homo sapiens) (UniProt P21554). Briefly: Agonist activity at CBR1 (unknown origin) assessed as [35S]GTPgammaS binding at 10 uM by […] assay relative to control. The class given is functional. On the technique in general: Binding of GTPγS marks nucleotide exchange on a G protein.
Cannabinoid receptor 1 (Homo sapiens), sequence (P21554 whole entry): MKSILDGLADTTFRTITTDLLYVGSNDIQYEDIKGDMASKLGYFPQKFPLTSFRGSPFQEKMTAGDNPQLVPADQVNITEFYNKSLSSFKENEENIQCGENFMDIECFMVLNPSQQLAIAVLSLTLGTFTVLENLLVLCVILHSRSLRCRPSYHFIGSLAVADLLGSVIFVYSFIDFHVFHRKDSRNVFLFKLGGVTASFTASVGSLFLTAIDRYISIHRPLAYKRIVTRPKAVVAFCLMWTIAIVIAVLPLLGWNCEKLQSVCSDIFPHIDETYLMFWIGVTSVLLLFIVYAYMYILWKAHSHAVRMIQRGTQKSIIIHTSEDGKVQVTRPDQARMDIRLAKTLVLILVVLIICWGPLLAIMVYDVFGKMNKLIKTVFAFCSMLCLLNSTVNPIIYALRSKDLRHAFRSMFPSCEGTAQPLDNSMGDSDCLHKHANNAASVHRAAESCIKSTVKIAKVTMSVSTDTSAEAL
For test [5], the target named is Cannabinoid receptor 2 (Homo sapiens) (UniProt P34972). Briefly: Agonist activity at CBR2 (unknown origin) assessed as [35S]GTPgammaS binding at 10 uM by […] assay relative to control. Type of test: functional.
Cannabinoid receptor 2 (Homo sapiens), sequence (P34972 whole entry): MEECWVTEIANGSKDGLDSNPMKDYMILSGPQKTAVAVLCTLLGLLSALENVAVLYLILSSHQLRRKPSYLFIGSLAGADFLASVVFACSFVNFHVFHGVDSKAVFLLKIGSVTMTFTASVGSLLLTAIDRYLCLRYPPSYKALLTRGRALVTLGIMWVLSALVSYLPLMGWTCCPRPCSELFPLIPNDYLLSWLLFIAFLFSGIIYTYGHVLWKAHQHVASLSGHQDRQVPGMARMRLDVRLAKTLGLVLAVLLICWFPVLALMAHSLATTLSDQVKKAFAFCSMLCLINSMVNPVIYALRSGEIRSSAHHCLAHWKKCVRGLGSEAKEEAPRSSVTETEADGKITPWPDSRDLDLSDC
In test [6] the target is T3, Fatty-acid amide hydrolase 1 (Homo sapiens) (UniProt O00519).
T3 sequence (whole entry): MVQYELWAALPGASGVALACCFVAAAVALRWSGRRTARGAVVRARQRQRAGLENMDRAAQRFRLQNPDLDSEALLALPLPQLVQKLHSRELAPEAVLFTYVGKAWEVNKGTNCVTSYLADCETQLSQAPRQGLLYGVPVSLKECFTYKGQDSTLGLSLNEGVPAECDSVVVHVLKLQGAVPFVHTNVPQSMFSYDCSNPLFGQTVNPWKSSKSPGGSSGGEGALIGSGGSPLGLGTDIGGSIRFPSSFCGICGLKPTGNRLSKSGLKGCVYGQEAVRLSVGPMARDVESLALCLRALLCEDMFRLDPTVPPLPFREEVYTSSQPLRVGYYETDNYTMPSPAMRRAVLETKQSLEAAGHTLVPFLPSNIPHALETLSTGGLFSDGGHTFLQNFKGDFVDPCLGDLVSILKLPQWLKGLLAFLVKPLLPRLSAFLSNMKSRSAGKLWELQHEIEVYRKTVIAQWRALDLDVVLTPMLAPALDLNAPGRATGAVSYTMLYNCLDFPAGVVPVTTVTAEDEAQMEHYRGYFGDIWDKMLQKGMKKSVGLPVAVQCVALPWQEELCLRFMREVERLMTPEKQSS
Briefly: Inhibition of human FAAH expressed in African green monkey COS-7 cell membranes using [3H]-AEA as substrate assessed as residual activity at 10 uM preincubated for 10 mins followed by substrate addition measured after 10 mins by liquid scintillation counting analysis relative to control. The procedure, abridged:
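Membranes of COS-7 cells overexpressing hFAAH, 1 μg protein per incubation. Substrate 20 μM AEA including 10 nM [3H]AEA (60 Ci/mmol). Compounds tested at 10 μM.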

Test [7] addresses Cannabinoid receptor 2 (Homo sapiens) (UniProt P34972). Briefly: Antagonist activity at human CBR2 assessed as [35S]GTPgammaS binding at 10 uM by […] assay relative to control. Type of test: functional. More on the design: scale not given: the % may be the effect or the level left.
The target of test [8] is T4, Monoacylglycerol lipase ABHD6 (Homo sapiens) (UniProt Q9BV23).
T4 sequence (whole entry): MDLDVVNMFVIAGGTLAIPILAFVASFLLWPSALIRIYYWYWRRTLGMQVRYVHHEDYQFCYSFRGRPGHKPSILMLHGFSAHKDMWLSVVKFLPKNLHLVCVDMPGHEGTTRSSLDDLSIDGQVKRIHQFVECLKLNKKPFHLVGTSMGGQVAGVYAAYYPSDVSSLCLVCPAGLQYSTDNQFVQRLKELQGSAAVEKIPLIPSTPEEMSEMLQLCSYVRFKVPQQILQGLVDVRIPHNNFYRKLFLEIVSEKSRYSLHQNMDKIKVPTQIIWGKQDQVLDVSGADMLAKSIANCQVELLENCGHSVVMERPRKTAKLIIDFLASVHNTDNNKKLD
The test can be described thus: Inhibition of human ABHD6 expressed in […] cells using 2-AG as substrate assessed as glycerol liberation at 1 uM preincubated for 30 mins followed by 2-AG addition measured for 90 mins by fluorescent glycerol assay relative to control. More on the design: scale not given: the % may be the effect or the level left. The class given is cell-based. In outline:
(§2)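 Lysates of HEK293 cells transiently overexpressing hABHD6 or hABHD12, 0.3 μg protein/well. Pretreated 30 min with DMSO or compound, then 2-AG added (12.5 μM final). Glycerol release coupled enzymatically to H2O2-dependent resorufin formation; fluorescence (ex 530/em 590 nm) followed kinetically for 90 min.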

Test [9] addresses T5, Lysophosphatidylserine lipase ABHD12 (Homo sapiens) (UniProt Q8N2K0).
T5 sequence (whole entry): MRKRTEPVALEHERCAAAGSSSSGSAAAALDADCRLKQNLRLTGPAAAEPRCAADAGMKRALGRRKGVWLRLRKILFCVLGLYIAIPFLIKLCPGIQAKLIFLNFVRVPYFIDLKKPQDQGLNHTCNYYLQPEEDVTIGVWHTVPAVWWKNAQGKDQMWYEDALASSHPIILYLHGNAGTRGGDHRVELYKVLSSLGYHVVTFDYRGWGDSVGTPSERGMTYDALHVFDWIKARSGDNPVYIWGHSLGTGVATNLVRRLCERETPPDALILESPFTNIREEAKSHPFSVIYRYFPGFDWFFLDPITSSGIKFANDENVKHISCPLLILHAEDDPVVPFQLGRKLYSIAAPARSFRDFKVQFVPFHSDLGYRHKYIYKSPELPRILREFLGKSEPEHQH
Briefly: Inhibition of human ABHD12 expressed in […] cells using 2-AG as substrate assessed as glycerol liberation at 1 uM preincubated for 30 mins followed by 2-AG addition measured for 90 mins by fluorescent glycerol assay relative to control. The class given is cell-based. Also on record: scale not given: the % may be the effect or the level left. The procedure, abridged: as §2

Test [10] has as its target T1, G-protein coupled receptor 55. Briefly: Agonist activity at human GPR55 expressed in CHOK1 cells at 10 uM by pathHunter beta-arrestin assay relative to LPI. The class given is cell-based. The following applies: CHO-K1. The procedure, abridged: as §1
Test [11] deals with Cannabinoid receptor 1 (Homo sapiens) (UniProt P21554). Briefly: Antagonist activity at human CBR1 assessed as [35S]GTPgammaS binding at 10 uM by radiometric assay relative to control. Also on record: scale not given: the % may be the effect or the level left.
Test [12] addresses T5, Lysophosphatidylserine lipase ABHD12 (Homo sapiens). Briefly: Inhibition of human ABHD12 expressed in […] cells using 2-AG as substrate assessed as glycerol liberation at 10 uM preincubated for 30 mins followed by 2-AG addition measured for 90 mins by fluorescent glycerol assay relative to control. The class given is cell-based. More on the design: scale not given: the % may be the effect or the level left. In outline:
as §2

For test [13], the target named is T4, Monoacylglycerol lipase ABHD6 (Homo sapiens). The test can be described thus: Inhibition of human ABHD6 expressed in […] cells using 2-AG as substrate assessed as glycerol liberation at 10 uM preincubated for 30 mins followed by 2-AG addition measured for 90 mins by fluorescent glycerol assay relative to control. More on the design: scale not given: the % may be the effect or the level left. The class given is cell-based. The procedure, abridged: as §2

T1 sequence (Q9Y2T6 whole entry, the tested form may be a part): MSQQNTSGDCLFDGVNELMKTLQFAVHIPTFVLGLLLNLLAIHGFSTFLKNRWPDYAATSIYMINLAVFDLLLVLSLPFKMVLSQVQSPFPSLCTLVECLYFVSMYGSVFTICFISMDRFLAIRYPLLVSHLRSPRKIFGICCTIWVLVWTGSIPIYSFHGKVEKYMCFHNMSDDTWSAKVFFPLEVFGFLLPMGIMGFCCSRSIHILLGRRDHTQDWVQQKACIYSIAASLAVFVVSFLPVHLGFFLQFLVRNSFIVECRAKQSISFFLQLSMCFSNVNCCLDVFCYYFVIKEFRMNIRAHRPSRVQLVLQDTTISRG

The term EC50 denotes the concentration that produces a half-maximal response. With `O=C(NCCc1ccccc1)c1ccc(NC(=S)NC(=O)c2ccc(-c3ccccc3)cc2)cc1`, in test [1], the EC50 is over 10000 nM. Moreover, the Activity in [2] was found to be 101%; in test [3] it was 99%; in [4], 98%; in test [5], 99%; in [6], 85%; in test [7], 103%. Further, the Activity is 96% in [8], 98% in test [9], 68% in [10] and 99% in test [11].
Regarding `C=CCNS(=O)(=O)c1ccc(NC(=S)NC(=O)c2ccc(-c3ccccc3)cc2)cc1`, in test [1], the 50% effective concentration (EC50) turned out to be 19.4 nM. Further, the Activity in test [2] was found to be 96%; in test [3] it was 285%; in [4], 127%; in test [5], 87%; in test [6], 78%; in [7] it was 81%. Also, the Activity was found to be 99% in [8], 100% in test [9], 194% in [10] and 94% in [11].
Turning to `Cc1ccc(CNS(=O)(=O)c2ccc(NC(=S)NC(=O)c3ccc(-c4ccccc4)cc3)cc2)cc1`, in [1], the EC50 amounted to 12.4 nM. In addition, the Activity was 100% in test [2]; 220% in [3]; 105% in test [4]; 118% in [5]; 94% in test [6]; 103% in test [7]. Also, the Activity in test [8] turned out to be 100%; in test [9] it was 103%; in test [10] it was 148%; in test [11] it was 102%.
With `C=CCN(CC=C)S(=O)(=O)c1ccc(NC(=S)NC(=O)c2ccc([N+](=O)[O-])cc2)cc1`, the Activity in [2] amounted to 104%; in test [12], 62%; in test [3] it was 138%; in test [4], 99%; in test [5], 107%; in test [6], 97%. The Activity in [7] turned out to be 105%; in [8] it was 102%; in test [9], 102%; in test [10], 93%; in [13], 53%; in [11] it was 91%.
Regarding `Cc1ccc(C(=O)NC(=S)Nc2ccc(S(=O)(=O)NC(C)(C)C)cc2)cc1`, the Activity was found to be 96% in test [2]; 65% in [12]; 102% in test [3]; 105% in test [4]; 100% in test [5]; 103% in [6]. Also, the Activity in test [7] came out at 96%; in test [8], 96%; in test [9] it was 100%; in [10], 69%; in test [13], 53%; in test [11], 103%.
Consider `O=C(NC(=S)Nc1ccc(S(=O)(=O)Nc2ccccc2)cc1)c1ccc(-c2ccccc2)cc1`, for which the 50% effective concentration (EC50) in test [1] was 6.2 nM. In addition, the Activity was determined as 104% in [2]; 78% in test [12]; 263% in test [3]; 100% in test [4]; 90% in test [5]; 103% in test [6]. Moreover, the Activity in test [7] was determined as 96%; in test [10], 178%; in test [13], 78%; in test [11] it was 95%.
`O=C(NC(=S)Nc1ccc(S(=O)(=O)NCc2ccccc2)cc1)c1ccc(-c2ccccc2)cc1`: in test [1], the concentration giving a half-maximal response (EC50) was found to be 5.6 nM. Further, the Activity in [2] amounted to 97%; in test [12], 86%; in test [3], 291%; in test [4], 97%; in test [5], 93%; in test [6], 106%. The Activity is 83% in [7], 197% in [10], 86% in [13] and 94% in test [11].
`CC(C)NS(=O)(=O)c1ccc(NC(=S)NC(=O)c2ccc(-c3ccccc3)cc2)cc1`: the Activity stood at 98% in test [2]; 65% in test [12]; 185% in test [3]; 110% in [4]; 96% in [5]; 87% in test [6]. The Activity turned out to be 86% in [7]; 95% in [8]; 107% in test [9]; 34% in [13]; 92% in test [11].
As for `CCCNS(=O)(=O)c1ccc(NC(=S)NC(=O)c2ccc(-c3ccccc3)cc2)cc1`, the half-maximal effective concentration (EC50) in [1] is 176 nM. The Activity in [2] worked out at 103%; in test [12], 77%; in [3] it was 252%; in test [4], 128%; in test [5] it was 85%; in test [6], 96%. Also, the Activity in [7] turned out to be 85%; in [8], 103%; in test [10], 172%; in test [13] it was 67%; in test [11], 91%.
